Data on 18 compounds can be found in ChEMBL document CHEMBL1142419, “Antimycobacterial activities of novel 2-(sub)-3-fluoro/nitro-5,12-dihydro-5-oxobenzothiazolo[3,2-a]quinoline-6-carboxylic acid” (Bioorg Med Chem, 2008).

pIC50: −log10 of the molar value. In brackets after ≈: the same amount, converted by molar mass.

The test system of data set [1] is Mycobacterium tuberculosis. The data set is described as follows: Antimycobacterial activity against Mycobacterium tuberculosis H37Rv by agar dilution method. The data set is classed as functional. In a few lines: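 MIC by agar dilution on Middlebrook 7H11 agar supplemented with OADC, following an NCCLS-like procedure, run in duplicate. The MDR-TB clinical isolate was resistant to isoniazid, rifampicin, ethambutol and ofloxacin.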
Background: Agar dilution tests growth on a series of plates holding different concentrations.

The test system of data set [2] is Mycolicibacterium smegmatis. The data set is described as follows: Antimycobacterial activity against Mycobacterium smegmatis MC2 by agar dilution method. The data set is classed as functional. In a few lines:
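Agar dilution on Middlebrook 7H11 agar supplemented with OADC, following an NCCLS-like procedure; MIC determined in duplicate against M. smegmatis ATCC 14468 (MC²).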

The next data set has as its system Vero. Nature of the data set: Cytotoxicity against african green monkey Vero cells after 72 hrs by MTT assay. The data set is classed as cell-based. The settings on record: Chlorocebus sabaeus. An outline of the steps: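 Vero mammalian cells were exposed to compounds for 72 h, with testing at 62.5 µg/ml. Viability was read as cellular conversion of MTT to formazan (non-radioactive cell proliferation kit), and IC50 was reported.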
In general terms: Tetrazolium assays rely on reduction of a dye to a coloured formazan, in cell work by metabolically active cells.

Data set [3] can be described thus: Inhibition of Mycobacterium smegmatis DNA gyrase supercoiling activity. Further details: species or system Mycolicibacterium smegmatis.
In data set [4] the test system is Mus musculus. The data set is described as follows: Phototoxicity in Swiss albino mouse assessed as ear thickness at 140 mg/kg, po after 4 hrs of irradiation. The data set is classed as organism-based. Also noted: dose 140 mg/kg, route oral. The following applies: in vivo. An outline of the steps:
(§1)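 Female Swiss albino mice (about 2 months, 20–25 g), fasted at least 18 h, received a single oral gavage of 140 mg/kg. Groups: six per group; lomefloxacin HCl 140 mg/kg; vehicle 0.5% aqueous sodium carboxymethylcellulose at 10 ml/kg. Mice were UV-irradiated for 4 h (about 18 J/cm²). Both ears were scored for erythema, edema and ear thickness (left/right averaged) pre-dose, at end of irradiation, and at about 24, 48, 72 and 96 h. Ear thickness change from baseline was tested by Student's t-tests.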

Data set [5] has as its system Mus musculus. The data set is described as follows: Phototoxicity in Swiss albino mouse assessed as ear thickness at 140 mg/kg, po after 24 hrs of irradiation. The data set is classed as organism-based. Also noted: dose 140 mg/kg, route oral. The following applies: in vivo. In a few lines:
as §1

In data set [6] the test system is Mus musculus. The data set is described as follows: Phototoxicity in Swiss albino mouse assessed as ear thickness at 140 mg/kg, po after 48 hrs of irradiation. It is filed as organism-based. Also noted: dose 140 mg/kg, route oral. The following applies: in vivo. An outline of the steps: as §1
Data set [7] deals with Mus musculus. Nature of the data set: Phototoxicity in Swiss albino mouse assessed as ear thickness at 140 mg/kg, po after 72 hrs of irradiation. It is filed as organism-based. Further details: dose 140 mg/kg, route oral. The settings on record: in vivo. In a few lines: as §1
Data set [8] relates to Mus musculus. The data set is described as follows: Phototoxicity in Swiss albino mouse assessed as ear thickness at 140 mg/kg, po after 96 hrs of irradiation. It is filed as organism-based. Further details: dose 140 mg/kg, route oral. The settings on record: in vivo. In a few lines: as §1
In data set [9] the test system is Mus musculus. Nature of the data set: Phototoxicity in Swiss albino mouse assessed as erythema incidence at 140 mg/kg, po after 4 hrs of irradiation. The data set is classed as organism-based. Also noted: dose 140 mg/kg, route oral. The settings on record: in vivo. In a few lines: as §1
Data set [10] concerns Mus musculus. Nature of the data set: Phototoxicity in Swiss albino mouse assessed as erythema incidence at 140 mg/kg, po after 24 hrs of irradiation. It is filed as organism-based. Further details: dose 140 mg/kg, route oral. The following applies: in vivo. In a few lines: as §1
Data set [11] concerns Mus musculus. The data set is described as follows: (§2) Phototoxicity in Swiss albino mouse assessed as erythema incidence at 140 mg/kg, po after 48 hrs of irradiation. It is filed as organism-based. Further details: dose 140 mg/kg, route oral. The following applies: in vivo. An outline of the steps: as §1
For data set [12], the system named is Mus musculus. Described as §2. The data set is classed as organism-based. Further details: dose 140 mg/kg, route oral. The settings on record: in vivo. An outline of the steps: as §1
The source holds these as a separate data set.

Data set [13] concerns Mus musculus. The data set is described as follows: Phototoxicity in Swiss albino mouse assessed as erythema incidence at 140 mg/kg, po after 96 hrs of irradiation. It is filed as organism-based. Further details: dose 140 mg/kg, route oral. The following applies: in vivo. In a few lines:
as §1

Turning to `Cc1onc(-c2c(F)cccc2F)c1C(=O)N1CCN(c2cc3c(cc2F)c(=O)c(C(=O)O)c2sc4ccccc4n23)CC1`, the minimal inhibitory concentration (MIC) in [1] came to 2.52 µM (≈ 1.56 µg/mL); in data set [2], 40.4 µM (≈ 25 µg/mL).
Turning to `O=C(O)c1c(=O)c2cc(F)c(N3CCN(C(=O)c4ccco4)CC3)cc2n2c1sc1ccccc12`, the minimal inhibitory concentration (MIC) in data set [1] was found to be 6.37 µM (≈ 3.13 µg/mL); in data set [2], 50.9 µM (≈ 25 µg/mL).
In the case of `O=C(O)c1cn2c(n1)CN(c1cc3c(cc1F)c(=O)c(C(=O)O)c1sc4ccccc4n13)CC2`, the minimal inhibitory concentration (MIC) amounted to 3.26 µM (≈ 1.56 µg/mL) in data set [1] and 52.2 µM (≈ 25 µg/mL) in [2]. In addition, the pIC50 in the data set on Vero is under 3.88.
On to `O=C(O)c1c(=O)c2cc([N+](=O)[O-])c(N3CCN(C(=O)C4COc5ccccc5O4)CC3)cc2n2c1sc1ccccc12` (configuration not stated), for which the minimal inhibitory concentration (MIC) in data set [1] was 10.7 µM (≈ 6.25 µg/mL); in [2], 85.2 µM (≈ 50 µg/mL).
For `COc1ccc(CC2C3=C(CCCC3)CCN2c2cc3c(cc2[N+](=O)[O-])c(=O)c(C(=O)O)c2sc4ccccc4n23)cc1` (configuration not stated), the MIC in [1] stood at 10.5 µM (≈ 6.25 µg/mL); in data set [2], 83.9 µM (≈ 50 µg/mL).
On the same counts, the results for `Cc1onc(-c2c(F)cccc2F)c1C(=O)N1CCN(c2cc3c(cc2[N+](=O)[O-])c(=O)c(C(=O)O)c2sc4ccccc4n23)CC1` are 4.85 µM (≈ 3.13 µg/mL) and 77.5 µM (≈ 50 µg/mL).
`COc1cc2c(cc1OC)CN(c1cc3c(cc1[N+](=O)[O-])c(=O)c(C(=O)O)c1sc4ccccc4n13)CC2`: the MIC in [1] was found to be 1.47 µM (≈ 0.781 µg/mL); in [2], 47 µM (≈ 25 µg/mL). This compound gave a pIC50 in the data set with Vero of 3.93.
Regarding `COc1ccc(CC2C3=C(CCCC3)CCN2c2cc3c(cc2F)c(=O)c(C(=O)O)c2sc4ccccc4n23)cc1` (configuration not stated), the minimal inhibitory concentration (MIC) worked out at 5.5 µM (≈ 3.13 µg/mL) in data set [1] and 44 µM (≈ 25 µg/mL) in data set [2].
Consider `CCN(CC)C(=O)C1CCCN(c2cc3c(cc2[N+](=O)[O-])c(=O)c(C(=O)O)c2sc4ccccc4n23)C1` (configuration not stated), for which the figures for the MIC in data set [1] and in data set [2] were 2.99 µM (≈ 1.56 µg/mL) and 95.7 µM (≈ 50 µg/mL), respectively. In the data set on Vero, this compound gave a negative-log IC50 (pIC50) of 4.22.
On to `O=C(O)c1cn2c(n1)CN(c1cc3c(cc1[N+](=O)[O-])c(=O)c(C(=O)O)c1sc4ccccc4n13)CC2`, for which the results for the minimum inhibitory concentration (MIC) in [1] and in data set [2] were 1.54 µM (≈ 0.778 µg/mL) and 98.2 µM (≈ 49.6 µg/mL), respectively. The pIC50 with Vero was 3.91.
In data set [3], `O=C(O)c1c(=O)c2cc(F)c(N3CCC(O)(c4ccc(Cl)cc4)CC3)cc2n2c1sc1ccccc12` came in with an IC50 of 40 µg/mL (≈ 76.5 µM). Also, the Activity in the data set with Mus musculus [4] is 0.32 mm; in the data set on Mus musculus [5], 0.31 mm; with Mus musculus [6] it was 0.29 mm; in the data set on Mus musculus [7], 0.32 mm; with Mus musculus [8], 0.3 mm; in the data set on Mus musculus [9], “Non-toxic”. For the same compound, the Activity entry in the data set with Mus musculus [10], in the data set on Mus musculus [11], in the data set with Mus musculus [12] and with Mus musculus [13] was “Non-toxic” in each case. For the same compound, the MIC in data set [1] is 0.36 µM (≈ 0.188 µg/mL); in [2], 2.98 µM (≈ 1.56 µg/mL). The pIC50 in the data set with Vero was 3.92.
Turning to `O=C(O)c1c(=O)c2cc([N+](=O)[O-])c(N3CCC(N4CCCCC4)CC3)cc2n2c1sc1ccccc12`, the minimum inhibitory concentration (MIC) in data set [1] was 3.08 µM (≈ 1.56 µg/mL); in data set [2] it was 98.7 µM (≈ 50 µg/mL). The compound further showed a pIC50 in the data set with Vero of 4.21.
With `O=C(O)c1c(=O)c2cc([N+](=O)[O-])c(N3CCSCC3)cc2n2c1sc1ccccc12`, the MIC in data set [1] stood at 7.09 µM (≈ 3.13 µg/mL); in data set [2], 113 µM (≈ 50 µg/mL).
For the compound `O=C(O)c1c(=O)c2cc([N+](=O)[O-])c(N3CCN(C(=O)c4ccco4)CC3)cc2n2c1sc1ccccc12`, the minimum inhibitory concentration (MIC) in [1] came to 6.04 µM (≈ 3.13 µg/mL); in [2], 48.2 µM (≈ 25 µg/mL).
Turning to `COc1cc2c(cc1OC)CN(c1cc3c(cc1F)c(=O)c(C(=O)O)c1sc4ccccc4n13)CC2`, the MIC worked out at 1.55 µM (≈ 0.782 µg/mL) in data set [1] and 6.2 µM (≈ 3.13 µg/mL) in [2]. Further, the pIC50 in the data set on Vero was under 3.91.
Take `CC1CN(c2cc3c(cc2F)c(=O)c(C(=O)O)c2sc4ccccc4n23)CC(C)O1` (configuration not stated): the MIC in data set [1] was 7.34 µM (≈ 3.13 µg/mL); in [2], 29.3 µM (≈ 12.5 µg/mL).
For `CN1CCN(c2cc3c(cc2[N+](=O)[O-])c(=O)c(C(=O)O)c2sc4ccccc4n23)CC1c1ccccc1` (configuration not stated) the same measures were 12.2 µM (≈ 6.25 µg/mL) and 97.2 µM (≈ 50 µg/mL).
For `CCn1cc(C(=O)O)c(=O)c2cc(F)c(N3CCNC(C)C3)c(F)c21` (configuration not stated) [LOMEFLOXACIN], the Activity with Mus musculus [4] is recorded as 0.4 mm; with Mus musculus [5] it was 0.48 mm; in the data set on Mus musculus [6], 0.53 mm; with Mus musculus [7], 0.64 mm; in the data set with Mus musculus [8], 0.6 mm; in the data set with Mus musculus [9], “Toxic”. Moreover, the Activity entry with Mus musculus [10], in the data set on Mus musculus [11], in the data set on Mus musculus [12] and in the data set with Mus musculus [13] was “Toxic” each time.

As usually defined, the MIC is the lowest concentration found to suppress growth. What is called pIC50 is the negative decadic logarithm of the IC50, by convention in mol/L. One may read the IC50 as the concentration needed to halve the response being measured.
